Screening data: PubChem, Broad Institute
T cruzi repl – inhibitors of intracellular T. cruzi growth, primary screen, luminescence, NIH3T3 host cells; actives 1.4% (n = 300,000); T. cruzi beta-gal in NIH3T3, 90 h; AID 1885, 2009; inhibition, % (concentration not given with the values);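 active means mean inhibition across valid replicates above about 55%, limit read from the data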;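 further: signal also drops with host cell toxicity which is not excluded here; 0% = plate median of DMSO wells and 100% = zero luminescence signal; higher percent means less beta-gal luminescence so fewer parasites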
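compound dosing = single 50 nL compound addition per well in DMSO | material = NIH/3T3 host cells with β-galactosidase reporter T. cruzi | input = 5,000 host fibroblasts per well | timing = ≥90 h infection period, 3 h prior cell attachment | read-out basis = percent inhibition of parasite-derived β-gal signal | detection = GalScreen β-gal luminescence, detergent lysis, 60 min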
HSF-1 act – HSF-1 activators, primary screen, NIH3T3-HGL cells, MG132 stress, luminescence, single point; NIH3T3-HGL HSF-1 luciferase reporter, 8 h; 100% = twice DMSO control signal; actives 1.7% (n = 300,000); AID 504408, 2011; activation, % at 9 µM;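 active means mean replicate activation of at least 50% with a set share of replicates each reaching 50%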;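 further: 0% = median of the neutral control wells and 100% = twice that signal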
PvdQ acylase – P. aeruginosa PvdQ acylase inhibitors, primary screen, biochemical, fluorescence, plate reader and imaging, single point; purified PvdQ acylase; inhibition, % at 10 µM; PvdQ acylase [Pseudomonas aeruginosa LESB58]; AID 488965, 2010; actives 0.063% (n = 340,000); in the data active means inhibition above about 30%, passing the limit was not always enough;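 further: 0% = vehicle neutral wells and 100% = reference inhibitor wells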
CaV13 ICDI inh – Primary screen for inhibitors of IQ motif and Ca2+-dependent inactivation inhibitor domain binding in CACNA1D, Förster resonance energy transfer in living cells, …; HEK cells, CFP/YFP FRET ICDI-IQ, plate reader, 10 min; percent FRET-ratio fall versus neutral wells; inhibition, % at 12.3 µM; actives 0.098% (n = 340,000); AID 743397;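 active means mean replicate inhibition of at least 30% and at least 1% of replicates passing that level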;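 further: 0% = median of the neutral control wells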
N-glyco inh – increase of ERlucT glycosylation luciferase signal, primary screen, N-linked glycosylation inhibitor project, D54 ERlucT cells, luminescence, set 2 | D54 ERlucT glycosylation luciferase reporter, 24 h; percent of 100 nM tunicamycin response | reporter increase, % at 12.5 µM | actives 0.23% (n = 360,000);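 active means mean luciferase reporter signal, scaled so untreated is 0 and the glycosylation-blocking control 100, at or above a set limit in every replicate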;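 further: luciferase carries N-glycosylation sites so blocking glycosylation raises the light; 0% = median of neutral control wells and 100% = median of 100 nM tunicamycin wells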
PfHsp90 set2 – growth inhibition of PfHsp90-expressing yeast, primary screen, antimalarial PfHsp90 inhibitor project, S. cerevisiae, BacTiter-Glo luminescence, single point, set 2. BacTiter-Glo ATP, 48 h; yeast lacking PDR1 and PDR3 efflux regulators. inhibition, % at 9.4 µM. actives 0.32% (n = 310,000);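 active means every replicate shows inhibition above about 80%, whatever the replicate mean, limit read from the data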;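 further: 0% = DMSO neutral controls and 100% = 20 µM radicicol positive controls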
* = called active by the depositor. Shown are actives, neighbours in structure and some others; about 3% of the full set was active somewhere.

How did Cc1ccc(S(=O)(=O)n2c(=O)oc3ccccc32)cc1 do in these assays?
T cruzi repl: -18; HSF-1 act: 80*; PvdQ acylase: -11; CaV13 ICDI inh: -10; N-glyco inh: -2; PfHsp90 set2: -7

What do the screens show for `NC(=O)/C(=C\c1ccc([N+](=O)[O-])o1)c1ccco1`?
CaV13 ICDI inh: -5; N-glyco inh: 4

Results for c1ccc(Nc2nc3ccccc3[nH]2)nc1 ?
T cruzi repl: 11; HSF-1 act: 62*; PvdQ acylase: -7; N-glyco inh: 0; PfHsp90 set2: -25

What do the screens show for `OCCNCc1cc(Br)ccc1OCc1ccc(Cl)cc1`?
T cruzi repl: -17; HSF-1 act: 18; PvdQ acylase: -11; CaV13 ICDI inh: -4; N-glyco inh: 0; PfHsp90 set2: 21

What do the screens show for `O=[S@]1Oc2ccccc2-c2ccccc21`?
T cruzi repl: -19; HSF-1 act: -4; PvdQ acylase: -1; CaV13 ICDI inh: -21; N-glyco inh: 3; PfHsp90 set2: 110*

What do the screens show for `COc1ccc(Nc2c(CCc3ccccc3)nc3nc(C)cc(C)n23)cc1`?
CaV13 ICDI inh: -5

What do the screens show for `C=CCn1c(-c2cc(-c3ccccc3)sc2N)n[nH]c1=S`?
T cruzi repl: 6; HSF-1 act: 174*; PvdQ acylase: -2; CaV13 ICDI inh: 1; N-glyco inh: 1; PfHsp90 set2: 7

Results for CCOc1ccc(-c2cc(C(=O)NCc3ccccc3)[nH]n2)c(C)c1 ?
CaV13 ICDI inh: -10; N-glyco inh: -2

How did COc1ccc(Cn2nnnc2C(c2ccccn2)N2CCN(c3cc(Cl)ccc3C)CC2)cc1 (centres undefined) do in these assays?
T cruzi repl: 65*; HSF-1 act: 12; PvdQ acylase: 8; N-glyco inh: -11; PfHsp90 set2: -43

What do the screens show for `O=C1C2C3c4ccccc4C(c4ccccc43)C2C(=O)N1Cc1ccco1` (centres undefined)?
T cruzi repl: -2; HSF-1 act: -4; PvdQ acylase: -24; N-glyco inh: -1; PfHsp90 set2: -15

What do the screens show for `CCOc1ccc(NC(=O)COC(=O)c2ccc3c(c2)OCCO3)cc1`?
PvdQ acylase: -5; CaV13 ICDI inh: -2; N-glyco inh: -1; PfHsp90 set2: -7

Results for O=C1C(c2cc(=O)c3ccccc3[nH]2)=C(O)c2ccccc21 ?
T cruzi repl: 14; HSF-1 act: 65*; PvdQ acylase: 10; CaV13 ICDI inh: -6; N-glyco inh: -3; PfHsp90 set2: 6

Results for CN1C(=O)/C(=N/OC(=O)c2ccccc2)c2ccccc21 ?
T cruzi repl: -12; HSF-1 act: 0; PvdQ acylase: 7; CaV13 ICDI inh: -2; N-glyco inh: 0; PfHsp90 set2: 137*

Results for COc1ccc(/C=N\NC(=O)c2ccc(-c3ccccc3)cc2)c(OC)c1OC ?
PvdQ acylase: 0; CaV13 ICDI inh: -5; N-glyco inh: 0; PfHsp90 set2: 17

What do the screens show for `COc1ccc(NC(=O)c2c(NC(=O)CNCc3ccco3)sc3c2CCC3)cc1`?
T cruzi repl: 21; HSF-1 act: 8; PvdQ acylase: -6; N-glyco inh: -4; PfHsp90 set2: -5

How did CCN(CC)CCNC(=O)CSc1c2c(nc3cc(Cl)ccc13)CCCC2 do in these assays?
T cruzi repl: 33; HSF-1 act: inconclusive; PvdQ acylase: -19; CaV13 ICDI inh: -16; N-glyco inh: 12; PfHsp90 set2: 8

How did Cc1ccc(-c2nc(C(=O)NCCCN(C)C)cc3c2[nH]c2ccccc23)cc1 do in these assays?
T cruzi repl: 43; HSF-1 act: -2; PvdQ acylase: -20; CaV13 ICDI inh: -3; N-glyco inh: 46*; PfHsp90 set2: -7

Results for Cc1nn(Cc2ccc(C(=O)NN)o2)c(C)c1Cl ?
T cruzi repl: 9; HSF-1 act: -6; PvdQ acylase: -22; CaV13 ICDI inh: -4; N-glyco inh: 1; PfHsp90 set2: 13

Results for Cc1[nH]c2ccc(-c3nnc(SCC(=O)N4CCCc5ccccc54)o3)cc2c1C ?
T cruzi repl: 79*; HSF-1 act: 1; PvdQ acylase: -11; CaV13 ICDI inh: -10; N-glyco inh: -1; PfHsp90 set2: 12

Results for CCOC(=O)C1=C(CC)Nc2ccccc2N=C1NC(=O)c1oc2ccccc2c1C ?
T cruzi repl: 49; HSF-1 act: -39; PvdQ acylase: -8; CaV13 ICDI inh: -5; N-glyco inh: -10; PfHsp90 set2: -15

Results for COc1ccc(NC(=O)N(C)[C@H]2C[C@H]3c4[nH]c5c(-c6ccccc6)cccc5c4CCN3C(=O)[C@H]2[C@H](C)O)cc1 ?
CaV13 ICDI inh: -4

How did CC(C)OC(=O)c1sc2nc(-c3ccccc3)ccc2c1N do in these assays?
T cruzi repl: 19; HSF-1 act: -71; PvdQ acylase: -16; CaV13 ICDI inh: 11; N-glyco inh: -19; PfHsp90 set2: -28

How did Nc1cccc2c1C(=O)N(C(=O)/C=C/c1cccc(Br)c1)C2=O do in these assays?
T cruzi repl: 13; HSF-1 act: 106*; PvdQ acylase: 3; CaV13 ICDI inh: -7; N-glyco inh: inconclusive; PfHsp90 set2: 12

What do the screens show for `COc1cc(/C=C2/NC(=O)N(Cc3ccccc3F)C2=O)cc(OC)c1O`?
T cruzi repl: 10; HSF-1 act: 21; PvdQ acylase: -12; CaV13 ICDI inh: -66; N-glyco inh: 4; PfHsp90 set2: 5

What do the screens show for `Cc1ccc(S(=O)(=O)N(C)c2ccc(OCC(=O)Nc3nc(-c4ccccc4)cs3)cc2)cc1`?
T cruzi repl: 43; HSF-1 act: 6; PvdQ acylase: 2; CaV13 ICDI inh: -5; N-glyco inh: -4; PfHsp90 set2: 5

What do the screens show for `Cc1ccc2nc(-c3cccc(NS(C)(=O)=O)c3)cc(-c3ccccc3)c2c1`?
T cruzi repl: 19; HSF-1 act: 14; PvdQ acylase: 2; CaV13 ICDI inh: -6; N-glyco inh: -3; PfHsp90 set2: 100*

Results for COCCCC1CCN(C(=O)c2cc(COc3cc(C)ccc3C)on2)CC1 ?
T cruzi repl: 16; HSF-1 act: 54*; PvdQ acylase: -13; CaV13 ICDI inh: -2; N-glyco inh: -1; PfHsp90 set2: 10
